In ChEMBL document CHEMBL2311299, “New 2-(aryloxy)-3-phenylpropanoic acids as peroxisome proliferator-activated receptor α/γ dual agonists able to upregulate mitochondrial carnitine shuttle system gene expression” (J Med Chem, 2013):
The source made the active and inactive calls. The rule behind the calls is not given here.

Legend:
[1] = target: T1, Peroxisome proliferator-activated receptor alpha (Homo sapiens, UniProt Q07869); assay: Transactivation of GAL4-fused human PPARalpha ligand binding domain expressed in HepG2 cells after 20 hrs by luciferase reporter gene assay; format: cell-based
T1 sequence (Q07869 whole entry): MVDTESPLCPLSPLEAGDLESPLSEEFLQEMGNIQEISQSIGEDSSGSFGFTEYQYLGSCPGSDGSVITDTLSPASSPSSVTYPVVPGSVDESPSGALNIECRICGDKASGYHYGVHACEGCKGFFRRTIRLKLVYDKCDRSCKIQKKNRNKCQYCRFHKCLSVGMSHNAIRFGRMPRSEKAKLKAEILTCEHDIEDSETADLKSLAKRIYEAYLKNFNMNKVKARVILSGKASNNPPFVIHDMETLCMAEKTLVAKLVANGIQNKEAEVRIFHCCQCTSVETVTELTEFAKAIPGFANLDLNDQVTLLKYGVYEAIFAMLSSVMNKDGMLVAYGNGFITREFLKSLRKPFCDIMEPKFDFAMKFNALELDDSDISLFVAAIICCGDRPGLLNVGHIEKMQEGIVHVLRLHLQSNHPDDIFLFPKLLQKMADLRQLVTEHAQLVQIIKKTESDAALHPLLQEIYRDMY
Method in brief: (§1)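 HepG2 cells transiently transfected (calcium phosphate) with Gal4–PPARα-LBD or Gal4–PPARγ-LBD (30 ng), five-Gal4-element TK-luciferase reporter (100 ng) and pCMVβgal (250 ng). 4 h post-transfection, triplicate 20 h ligand treatment up to 10 μM; luciferase read, β-galactosidase measured with ONPG.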

[2] = target: T2, Peroxisome proliferator-activated receptor alpha (Homo sapiens) (UniProt Q07869); assay: Transactivation of GAL4-fused human PPARalpha ligand binding domain expressed in HepG2 cells after 20 hrs by luciferase reporter gene assay relative to WY-14643; format: cell-based
T2 sequence (whole entry): T1 sequence (Q07869 whole entry)
Method in brief: as §1, with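 “ONPG. Efficacy as % of maximal fold induction by Wy-14,643 (α) or rosiglitazone (γ); experiments repeated at least twice.” for “ONPG.”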

[3] = target: T3, Peroxisome proliferator-activated receptor gamma (Homo sapiens, UniProt P37231); assay: Transactivation of GAL4-fused human PPARgamma ligand binding domain expressed in HepG2 cells after 20 hrs by luciferase reporter gene assay; format: cell-based
T3 sequence (P37231 whole entry): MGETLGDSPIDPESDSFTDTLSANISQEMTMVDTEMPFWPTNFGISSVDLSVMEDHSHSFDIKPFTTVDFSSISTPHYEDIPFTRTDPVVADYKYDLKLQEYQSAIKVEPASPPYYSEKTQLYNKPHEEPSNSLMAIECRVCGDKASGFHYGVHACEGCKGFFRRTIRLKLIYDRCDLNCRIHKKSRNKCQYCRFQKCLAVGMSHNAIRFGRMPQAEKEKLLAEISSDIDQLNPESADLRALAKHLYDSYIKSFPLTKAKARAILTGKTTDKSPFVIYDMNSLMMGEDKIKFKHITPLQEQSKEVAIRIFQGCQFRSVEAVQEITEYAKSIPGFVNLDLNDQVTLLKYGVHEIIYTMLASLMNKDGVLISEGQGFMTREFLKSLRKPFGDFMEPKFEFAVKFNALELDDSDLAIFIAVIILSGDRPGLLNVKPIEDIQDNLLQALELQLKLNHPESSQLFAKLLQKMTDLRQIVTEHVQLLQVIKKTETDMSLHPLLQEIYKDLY

[4] = target: T4, Peroxisome proliferator-activated receptor gamma (Homo sapiens) (UniProt P37231); assay: Binding affinity to PPARgamma-LBD site A and site B (unknown origin) at 40 uM after 3 hrs by isothermal titration calorimetry assay
T4 sequence (whole entry): T3 sequence (P37231 whole entry)
Method in brief: (§2)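 ITC at 25 °C on His-tagged PPARγ LBD dialysed into 20 mM Hepes pH 8.0, 1 mM TCEP; DMSO matched (<1%). […] Conditions: ligand 400 μM into 40 μM protein (5); reverse, 400 μM protein into 40 μM ligand (6); 600 μM ligand into 60 μM protein (7); protein 47 μM pre-equilibrated 3 h 1:1 with site-A ligand, titrated with 470 μM ligand (8); reverse titration (9).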

[5] = target: T4, Peroxisome proliferator-activated receptor gamma (Homo sapiens); assay: Binding affinity to PPARgamma-LBD site B (unknown origin) in presence of (S)-2-(biphenyl-4-yloxy)-3-phenylpropanoic acid at 470 uM after 3 hrs by isothermal titration calorimetry assay; method in brief: as §2
[6] = target: T2, Peroxisome proliferator-activated receptor alpha (Homo sapiens); assay: Agonist activity at PPARalpha in human HepG2 cells assessed as upregulation of CPT1 protein expression at 1 uM after 48 hrs by Western blotting analysis relative to control
[7] = target: T2, Peroxisome proliferator-activated receptor alpha (Homo sapiens); assay: Agonist activity at PPARalpha in human HepG2 cells assessed as upregulation of CPT1 mRNA expression at 1 uM after 24 hrs by RT-PCR analysis relative to control; format: cell-based
Method in brief: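 Serum-starved HepG2 cells (24 h depletion) exposed for 24 h to 1 μM ligand; untreated cells as control; Wy 14,643 (50 μM) reference. Total RNA from 1 × 10^6 cells, reverse transcribed, CAC or CPT1 transcript quantified by real-time PCR against human actin. Means ± SD of three duplicate independent experiments; one-way ANOVA, Bonferroni test versus control.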

[8] = target: T2, Peroxisome proliferator-activated receptor alpha (Homo sapiens); assay: Agonist activity at PPARalpha in human HepG2 cells assessed as upregulation of CAC protein expression at 1 uM after 48 hrs by Western blotting analysis relative to control
[9] = target: T4, Peroxisome proliferator-activated receptor gamma (Homo sapiens); assay: Binding affinity to PPARgamma-LBD site A (unknown origin) at 400 uM after 3 hrs by isothermal titration calorimetry assay; method in brief: as §2
[10] = target: T2, Peroxisome proliferator-activated receptor alpha (Homo sapiens); assay: Agonist activity at PPARalpha in human HepG2 cells assessed as upregulation of CAC mRNA expression at 1 uM after 24 hrs by RT-PCR analysis relative to control; format: cell-based
Method in brief: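 Total RNA from 1 × 10^6 cells, reverse transcribed, CAC or CPT1 transcript quantified by real-time PCR against human actin. Means ± SD of three duplicate independent experiments; one-way ANOVA, Bonferroni test versus control.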

[11] = target: T4, Peroxisome proliferator-activated receptor gamma (Homo sapiens); assay: Transactivation of GAL4-fused human PPARgamma ligand binding domain expressed in HepG2 cells up to 10 uM after 20 hrs by luciferase reporter gene assay; format: cell-based
Method in brief: as §1, with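 “ONPG. Efficacy as % of maximal fold induction by Wy-14,643 (α) or rosiglitazone (γ); experiments repeated at least twice.” for “ONPG.”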

[12] = target: T4, Peroxisome proliferator-activated receptor gamma (Homo sapiens); assay: Binding affinity to PPARgamma-LBD site B (unknown origin) at 600 uM after 3 hrs by isothermal titration calorimetry assay; method in brief: as §2
[13] = target: T4, Peroxisome proliferator-activated receptor gamma (Homo sapiens); assay: Binding affinity to PPARgamma-LBD site B and site C (unknown origin) at 60 uM after 3 hrs by isothermal titration calorimetry assay; method in brief: as §2

SMILES	EC50 [1] [nM]	Emax [2] [%]	EC50 [3] [nM]	other results
O=C(O)[C@H](Cc1ccccc1)Oc1ccc(-c2ccccc2C(F)(F)F)cc1	22	126	1000	–
CC(C)c1ccccc1-c1ccc(OC(Cc2ccccc2)C(=O)O)cc1 (single isomer, unassigned; form 2) [listing 1 of 2 here]	100	–	–	–
Cc1ccccc1-c1ccc(O[C@@H](Cc2ccccc2)C(=O)O)cc1C	31	133	640	–
CCc1ccccc1-c1ccc(O[C@@H](Cc2ccccc2)C(=O)O)cc1	12	143	1200	–
CC(C)c1ccccc1-c1ccc(OC(Cc2ccccc2)C(=O)O)cc1 (single isomer, unassigned; form 1) [listing 1 of 2 here]	–	147	–	Ka [4]: 3.1 ×10⁵ /M; Ka [5]: 1.87 ×10⁵ /M; Activity [6]: Active; fold change (FC) [7]: 2.3; Activity [8]: Active; Ka [9]: 3.6 ×10⁵ /M; fold change (FC) [10]: 1.5
COc1ccccc1-c1ccc(O[C@@H](Cc2ccccc2)C(=O)O)cc1	130	124	2300	–
Cc1cc(OC(Cc2ccccc2)C(=O)O)cc(C)c1-c1ccccc1 (racemic)	2100	50	2040	–
CCCc1ccccc1-c1ccc(OC(Cc2ccccc2)C(=O)O)cc1 (racemic)	240	131	–	Activity [11]: Active
Cc1cc(-c2ccccc2)ccc1O[C@@H](Cc1ccccc1)C(=O)O	990	68	700	–
CC(C)(Sc1ccc(CCN(CCCCC2CCCCC2)C(=O)NC2CCCCC2)cc1)C(=O)O	–	–	–	Activity [7]: Active
Cc1cc(O[C@@H](Cc2ccccc2)C(=O)O)ccc1-c1ccccc1	80	120	700	–
O=C(O)[C@H](Cc1ccccc1)Oc1ccc(-c2ccccc2-c2ccccc2)cc1	44	132	1400	–
Cc1ccc(-c2ccc(O[C@@H](Cc3ccccc3)C(=O)O)cc2)cc1	210	74	590	–
Cc1cccc(Nc2cc(Cl)nc(SCC(=O)O)n2)c1C	–	–	–	Activity [11]: inactive
O=C(O)[C@H](Cc1ccccc1)Oc1ccc(-c2ccccc2)cc1	–	116	–	–
O=C(O)[C@H](Cc1ccccc1)Oc1ccc(-c2ccccc2F)cc1	120	68	690	–
CC(C)c1ccccc1-c1ccc(OC(Cc2ccccc2)C(=O)O)cc1 (single isomer, unassigned; form 2) [listing 2 of 2 here]	–	145	–	Ka [12]: 1.34 ×10⁵ /M; Activity [11]: Active; Ka [13]: 1.3 ×10⁵ /M
CC(C)c1ccccc1-c1ccc(OC(Cc2ccccc2)C(=O)O)cc1 (single isomer, unassigned; form 1) [listing 2 of 2 here]	12	–	1000	–
Cc1cccc(C)c1-c1ccc(O[C@@H](Cc2ccccc2)C(=O)O)cc1	230	123	2540	–
O=C(O)C(Cc1ccccc1)Oc1ccc(-c2ccccc2CCc2ccccc2)cc1 (racemic)	280	73	–	Activity [11]: Active
Cc1cccc(-c2ccc(OC(Cc3ccccc3)C(=O)O)cc2)c1 (racemic)	220	69	460	–
Cc1cc(-c2ccccc2)cc(C)c1O[C@@H](Cc1ccccc1)C(=O)O	1130	61	3100	–
Cc1ccccc1-c1ccc(O[C@@H](Cc2ccccc2)C(=O)O)cc1	67	155	1360	–
CCCCCc1ccccc1-c1ccc(OC(Cc2ccccc2)C(=O)O)cc1 (racemic)	500	107	–	Activity [11]: Active
